Experiments:
[1] = folding enthalpy; higher = less favourable; fluorescence melt of hairpins on a sequencing array, two-state fit; settings: sodium 0.088 M
Method in brief: (§1)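 Folding enthalpy and melting temperature come from bootstrapped two-state fits to Cy3 fluorescence of library hairpins carrying annealed Cy3 and quencher oligos on a sequenced MiSeq flow cell. Imaging was done in 50 mM Na-HEPES pH 8.0, 25 mM NaCl, stepping by 2.5 °C up to 60 °C, and signals were normalised to pre-quench Cy3 and to control constructs. Results of four replicates were combined by inverse variance, and fitted temperatures were raised by 9.35 °C to match UV melts.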

[2] = melting temperature; fluorescence melt of hairpins on a sequencing array, two-state fit, raised by 9.35 °C to match UV melts; settings: sodium 0.088 M
Method in brief: as §1

Sequence | folding enthalpy [1] | Tm [2]
GATCATAGAGATGATC ((((((....)))))) | -30.1 kcal/mol | 44.5 °C
GTTATCCCGAAAGGGAAC (((..(((....)))))) | -10 kcal/mol | 26.8 °C
GGCCCGGGAAACCGGACC ((.((((....)))).)) | -29.3 kcal/mol | 57.5 °C
GCTCCCGGAAACGGAAGC (((.(((....))).))) | -28.6 kcal/mol | 50 °C
GCACGGCGAAAGCCACGC ((..(((....)))..)) | -19.1 kcal/mol | 54.9 °C
GATCGTTGCACGATC ((((((...)))))) | -38.6 kcal/mol | 60.7 °C
GAACCCGAAAGGGCGTTC ((((((....)))..))) | -11.9 kcal/mol | 33.7 °C
GGCCACGGAAACGTAGCC (((.(((....))).))) | -28 kcal/mol | 50.8 °C
GTAGTTGGAAACAACCAC ((.((((....)))).)) | -18.7 kcal/mol | 32.6 °C
GATCTTGATGAAGATC ((((((....)))))) | -23.4 kcal/mol | 44.1 °C
GCGTCGCGAAAGCGTTGC ((..(((....)))..)) | -17.9 kcal/mol | 48.6 °C
CGCTCGGAAACGACGGCG ((((((....)))..))) | -22.7 kcal/mol | 46.6 °C
GGCGCCTCGAAAGAGGCC (((..(((....)))))) | -8.15 kcal/mol | 50.5 °C
GGAATTGAAAAATTCC ((((((....)))))) | -28.9 kcal/mol | 48 °C
GGGCAAGGAAACTTACCC (((.(((....))).))) | -29.2 kcal/mol | 38.9 °C
GATCCGGGCCGGATC ((((((...)))))) | -46.2 kcal/mol | 60.3 °C
GAGCGTCCGAAAGGACTC (((..(((....)))))) | -7.91 kcal/mol | 30.7 °C
GTGAACTCGAAAGAGCAC (((..(((....)))))) | -13.4 kcal/mol | 35.1 °C
GATCTGAAAAGATC (((((....))))) | -28.2 kcal/mol | 45.6 °C
GATCCTTGGCAGGATC ((((((....)))))) | -35.3 kcal/mol | 49.4 °C
GATCTACCCTAGATC ((((((...)))))) | -24.7 kcal/mol | 40.7 °C
GCACAGCGAAAGCCATGC (((..((....))..))) | -11.9 kcal/mol | 38 °C
GATGCCGAAAGGCGCATC ((((((....)))..))) | -9.01 kcal/mol | 32.6 °C
GATCCCACTTGGGATC ((((((....)))))) | -42.5 kcal/mol | 61.1 °C

Sequence | folding enthalpy [1] | Tm [2]
GCAATCGGAAACAATTGC (((((.(....).))))) | -27.9 kcal/mol | 38 °C
GGTTTAGGAAACTAAACC (((((((....))))))) | -54.6 kcal/mol | 54.2 °C
GATCTTTAACAAGATC ((((((....)))))) | -32.6 kcal/mol | 38.1 °C
GACAAGGAAACTTGTC ((((((....)))))) | -43.8 kcal/mol | 51.8 °C
GCGGGGCGAAAGCGCGGC ((.(.((....)).).)) | -27.6 kcal/mol | 62.5 °C
GCCTTTCGAAAGAAGGC (((.(((....)))))) | -29.1 kcal/mol | 50.4 °C
GAGTTAGCGAAAGCTCTC (((..(((....)))))) | -11.5 kcal/mol | 35.1 °C
GAAACAGGAAACCGTTTC (((((.(....).))))) | -24.3 kcal/mol | 35.8 °C
GTACGTGGAAACGTGTAC ((((..(....)..)))) | -12.3 kcal/mol | 37.4 °C
GCTTCCGAAAGGAAGAGC ((((((....)))..))) | -13 kcal/mol | 55 °C
GCTGCACGAAAGTGAAGC (((.(((....))).))) | -36 kcal/mol | 60.5 °C
GCAGTCGAAAGACCGTGC ((((((....)))..))) | -16.8 kcal/mol | 38.1 °C
GATCCAACTTTGGATC ((((((....)))))) | -43.3 kcal/mol | 51 °C
GTTCGACGAAAGTCAAC (((.(((....)))))) | -15.8 kcal/mol | 36.8 °C
GCTCTTCGAAAGAATAGC (((.(((....))).))) | -30.7 kcal/mol | 38.5 °C
GATCCGGACCCGGATC ((((((....)))))) | -36.9 kcal/mol | 61.1 °C
GATCGTTAGAACGATC ((((((....)))))) | -34.7 kcal/mol | 55.2 °C
GATCATTACCATGATC ((((((....)))))) | -35.3 kcal/mol | 46.8 °C
GATCGGTTAGCCGATC ((((((....)))))) | -46.4 kcal/mol | 58.6 °C
GCATAGCGAAAGCTCTGC (((.(((....))).))) | -45.2 kcal/mol | 49.4 °C
GATCACCGAGGTGATC ((((((....)))))) | -46.8 kcal/mol | 63.5 °C
GCAGTACCGAAAGGTTGC (((..(((....)))))) | -20.4 kcal/mol | 43.3 °C
GGTCTTACGAAAGTAACC (((..(((....)))))) | -10.7 kcal/mol | 25.7 °C
